Consider four compounds from ChEMBL document CHEMBL4477204, “Tetrahydroisoquinoline-Derived Urea and 2,5-Diketopiperazine Derivatives as Selective Antagonists of the Transient Receptor Potential Melastatin 8 (TRPM8) Channel Receptor and Antiprostate Cancer Agents” (J Med Chem, 2016).

The structures appear in SMILES notation. The source made the active and inactive calls. The rule behind the calls is not given here.

Transient receptor potential cation channel subfamily A member 1 (Rattus norvegicus), sequence (Q6RI86 whole entry): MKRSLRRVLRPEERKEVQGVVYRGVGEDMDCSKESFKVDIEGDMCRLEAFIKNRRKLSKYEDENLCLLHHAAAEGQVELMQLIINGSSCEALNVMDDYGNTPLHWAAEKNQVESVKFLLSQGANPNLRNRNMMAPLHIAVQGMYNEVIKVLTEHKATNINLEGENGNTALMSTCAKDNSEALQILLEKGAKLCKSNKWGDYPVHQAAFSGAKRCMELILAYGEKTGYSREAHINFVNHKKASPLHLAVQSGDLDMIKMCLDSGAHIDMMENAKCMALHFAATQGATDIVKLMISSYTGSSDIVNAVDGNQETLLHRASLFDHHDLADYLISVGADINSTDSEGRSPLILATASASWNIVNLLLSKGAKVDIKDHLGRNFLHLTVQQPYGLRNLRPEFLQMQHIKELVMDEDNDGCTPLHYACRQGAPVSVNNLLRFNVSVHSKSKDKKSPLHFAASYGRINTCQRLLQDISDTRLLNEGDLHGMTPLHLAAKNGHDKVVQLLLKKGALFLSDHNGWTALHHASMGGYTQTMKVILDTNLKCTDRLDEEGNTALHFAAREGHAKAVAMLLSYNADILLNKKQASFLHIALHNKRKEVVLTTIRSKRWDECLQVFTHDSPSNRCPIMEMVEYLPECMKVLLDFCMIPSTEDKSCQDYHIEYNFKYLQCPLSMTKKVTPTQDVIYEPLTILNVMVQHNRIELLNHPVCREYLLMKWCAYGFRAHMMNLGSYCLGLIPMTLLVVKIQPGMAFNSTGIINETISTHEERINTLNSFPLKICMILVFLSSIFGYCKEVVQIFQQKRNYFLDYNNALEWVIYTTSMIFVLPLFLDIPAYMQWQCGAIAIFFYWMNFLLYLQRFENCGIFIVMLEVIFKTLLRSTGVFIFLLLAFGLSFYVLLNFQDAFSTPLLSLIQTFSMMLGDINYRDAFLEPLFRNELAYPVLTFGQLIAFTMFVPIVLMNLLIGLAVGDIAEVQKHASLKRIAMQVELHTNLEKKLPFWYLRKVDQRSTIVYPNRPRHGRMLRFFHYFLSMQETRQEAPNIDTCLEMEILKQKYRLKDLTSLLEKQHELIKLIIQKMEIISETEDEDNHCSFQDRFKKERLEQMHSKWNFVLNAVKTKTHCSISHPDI

The target in the first assay is Transient receptor potential cation channel subfamily V member 4 (Rattus norvegicus, UniProt Q9ERZ8). Description: Antagonist activity at recombinant rat TRPV4 expressed in HEK293 cells assessed as inhibition of 4alphaPDD-induced intracellular calcium accumulation preincubated for 5 mins followed by 4alphaPDD addition by Fluo-4-AM probe-based spectrofluorimetric assay. Format: cell-based.
Transient receptor potential cation channel subfamily V member 4, sequence (Q9ERZ8 whole entry): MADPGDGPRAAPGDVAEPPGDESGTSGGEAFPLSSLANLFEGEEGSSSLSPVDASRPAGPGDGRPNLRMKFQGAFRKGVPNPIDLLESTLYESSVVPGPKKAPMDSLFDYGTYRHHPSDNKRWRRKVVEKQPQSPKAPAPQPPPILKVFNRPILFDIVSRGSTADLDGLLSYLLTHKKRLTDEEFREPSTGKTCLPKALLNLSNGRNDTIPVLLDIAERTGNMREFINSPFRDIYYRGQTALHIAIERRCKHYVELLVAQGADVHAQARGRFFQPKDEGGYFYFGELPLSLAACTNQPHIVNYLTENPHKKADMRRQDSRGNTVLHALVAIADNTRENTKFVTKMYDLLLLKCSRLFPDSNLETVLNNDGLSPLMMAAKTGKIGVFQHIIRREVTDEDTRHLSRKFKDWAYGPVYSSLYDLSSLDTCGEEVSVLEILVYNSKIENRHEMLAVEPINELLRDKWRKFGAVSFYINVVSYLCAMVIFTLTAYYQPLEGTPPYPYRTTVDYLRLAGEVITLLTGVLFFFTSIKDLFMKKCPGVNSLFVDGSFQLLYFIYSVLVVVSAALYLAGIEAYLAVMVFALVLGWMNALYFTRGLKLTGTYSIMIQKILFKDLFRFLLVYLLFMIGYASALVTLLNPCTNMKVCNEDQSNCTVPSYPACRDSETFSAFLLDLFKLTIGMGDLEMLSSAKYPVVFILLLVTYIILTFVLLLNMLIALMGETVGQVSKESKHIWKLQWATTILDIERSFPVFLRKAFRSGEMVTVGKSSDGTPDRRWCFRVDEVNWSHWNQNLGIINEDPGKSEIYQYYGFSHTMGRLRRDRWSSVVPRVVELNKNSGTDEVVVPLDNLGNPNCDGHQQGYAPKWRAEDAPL
Details: not given
In short, it runs like this:
(§1)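 HEK-293 cells stably expressing the listed TRP channel (human TRPV1; rat TRPM8, TRPA1, TRPV2, TRPV3 or TRPV4) were Fluo-4-AM loaded (4 µM, 1 h, 25 °C) and suspended in Tyrode's buffer pH 7.4. Compound was added 5 min before agonist: icilin 0.25 µM (TRPM8), capsaicin 0.1 µM (TRPV1), AITC 100 µM (TRPA1), LPC 3 µM (TRPV2), thymol 100 µM (TRPV3), 4α-PDD 1 µM (TRPV4). Agonist alone was taken as 100%. IC50 from sigmoidal fit, at least triplicate.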
For orientation: Calcium assays in cells follow changes in intracellular calcium, usually with a dye or a luminescent sensor.
What is called IC50 is the concentration needed to halve the response being measured. Turning to `COc1cc(/C=C2\NC(=O)[C@@H]3Cc4c(OC)c(C)c(OC)c(OC)c4[C@@H](c4ccccc4)N3C2=O)c(OC)c(C)c1OC`, the IC50 is above 100 µM.
As to `COc1cc2c(cc1OC)[C@H](c1ccccc1)N(C(=O)N1CCc3cc(OC)c(OC)cc3[C@@H]1c1ccccc1)CC2` (racemic), the IC50 stood at 82.6 µM.
The same measure, in the same setting: in the case of `COc1cc2c(cc1OC)[C@H](c1ccc(F)cc1)N(C(=O)N1CCc3cc(OC)c(OC)cc3[C@@H]1c1ccc(F)cc1)CC2` (racemic) it was 96.2 µM; in that of `COc1cc2c(cc1OC)[C@H](c1ccc(Cl)cc1)N(C(=O)N1CCc3cc(OC)c(OC)cc3[C@@H]1c1ccc(Cl)cc1)CC2` (racemic), 81.5 µM.

In the next assay the test system is LNCaP. Description: Induction of apoptosis in human LNCAP cells assessed as increase in caspase3/7 activity at 10 uM after 72 hrs by caspase-glo 3/7 chemiluminescence assay relative to control. Format: functional.
Details: not given
In short, it runs like this:
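LNCaP cells were cultured 72 h with 10 µM compound or vehicle, then washed with PBS. Caspase-Glo 3/7 reagent was added to 1×10^4 cells/assay, incubated 1 h at room temperature in the dark, and luminescence was read. Vehicle blank was subtracted; runs were in triplicate. Camptothecin 0.1 µg/mL plus anti-Fas 0.2 µg/mL for 24 h served as the apoptosis reference.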
For `COc1cc(/C=C2\NC(=O)[C@@H]3Cc4c(OC)c(C)c(OC)c(OC)c4[C@@H](c4ccccc4)N3C2=O)c(OC)c(C)c1OC`, the Activity is given as 200%.
On the same count and under the same terms, in the case of `COc1cc2c(cc1OC)[C@H](c1ccccc1)N(C(=O)N1CCc3cc(OC)c(OC)cc3[C@@H]1c1ccccc1)CC2` (racemic) it was 220%; in that of `COc1cc2c(cc1OC)[C@H](c1ccc(F)cc1)N(C(=O)N1CCc3cc(OC)c(OC)cc3[C@@H]1c1ccc(F)cc1)CC2` (racemic), 198%; in that of `COc1cc2c(cc1OC)[C@H](c1ccc(Cl)cc1)N(C(=O)N1CCc3cc(OC)c(OC)cc3[C@@H]1c1ccc(Cl)cc1)CC2` (racemic), 190%.

The target of another assay is Transient receptor potential cation channel subfamily V member 1 (Homo sapiens, UniProt Q8NER1). The experiment in a line: Antagonist activity at recombinant human TRPV1 expressed in HEK293 cells assessed as inhibition of capsaicin-induced intracellular calcium accumulation up to 10 uM […] preincubated for 5 mins followed by capsaicin addition by Fluo-4-AM probe-based spectrofluorimetric assay. It counts as cell-based.
Transient receptor potential cation channel subfamily V member 1, sequence (Q8NER1 whole entry): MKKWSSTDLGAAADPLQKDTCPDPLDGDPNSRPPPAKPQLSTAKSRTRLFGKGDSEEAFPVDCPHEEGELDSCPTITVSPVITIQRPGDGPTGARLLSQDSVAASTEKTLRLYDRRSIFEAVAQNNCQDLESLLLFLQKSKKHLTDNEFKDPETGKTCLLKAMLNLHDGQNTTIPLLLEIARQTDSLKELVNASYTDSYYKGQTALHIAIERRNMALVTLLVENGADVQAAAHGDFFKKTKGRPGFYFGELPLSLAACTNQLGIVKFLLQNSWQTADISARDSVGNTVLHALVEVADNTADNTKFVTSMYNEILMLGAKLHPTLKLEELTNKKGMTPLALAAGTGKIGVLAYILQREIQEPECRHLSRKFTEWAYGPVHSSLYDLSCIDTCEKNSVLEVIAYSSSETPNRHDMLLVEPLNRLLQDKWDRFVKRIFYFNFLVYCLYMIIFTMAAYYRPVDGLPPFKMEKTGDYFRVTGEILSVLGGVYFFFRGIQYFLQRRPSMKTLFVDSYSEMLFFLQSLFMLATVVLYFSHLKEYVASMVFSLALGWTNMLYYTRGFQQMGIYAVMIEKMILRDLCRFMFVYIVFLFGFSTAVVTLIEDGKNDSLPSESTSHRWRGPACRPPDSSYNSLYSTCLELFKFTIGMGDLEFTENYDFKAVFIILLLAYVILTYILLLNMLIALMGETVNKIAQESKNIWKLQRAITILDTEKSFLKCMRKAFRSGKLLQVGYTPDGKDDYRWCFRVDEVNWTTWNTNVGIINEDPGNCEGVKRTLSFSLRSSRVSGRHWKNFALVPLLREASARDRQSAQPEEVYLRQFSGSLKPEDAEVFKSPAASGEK
Details: not given
Put shortly:
as §1
`COc1cc(/C=C2\NC(=O)[C@@H]3Cc4c(OC)c(C)c(OC)c(OC)c4[C@@H](c4ccccc4)N3C2=O)c(OC)c(C)c1OC`: the inhibition entry was “inactive”.
Same read-out and setting: the entry for `COc1cc2c(cc1OC)[C@H](c1ccccc1)N(C(=O)N1CCc3cc(OC)c(OC)cc3[C@@H]1c1ccccc1)CC2` (racemic) is “inactive”.
Still for that read-out and setting: in the case of `COc1cc2c(cc1OC)[C@H](c1ccc(F)cc1)N(C(=O)N1CCc3cc(OC)c(OC)cc3[C@@H]1c1ccc(F)cc1)CC2` (racemic) it was “inactive”; in that of `COc1cc2c(cc1OC)[C@H](c1ccc(Cl)cc1)N(C(=O)N1CCc3cc(OC)c(OC)cc3[C@@H]1c1ccc(Cl)cc1)CC2` (racemic), “inactive”.

Another assay concerns the target Transient receptor potential cation channel subfamily A member 1 (Rattus norvegicus) (UniProt Q6RI86). Description: Antagonist activity at recombinant rat TRPA1 expressed in HEK293 cells assessed as inhibition of AITC-induced intracellular calcium accumulation up to 10 uM preincubated for 5 mins followed by AITC addition by Fluo-4-AM probe-based spectrofluorimetric assay. Format: cell-based.
Details: not given
Put shortly: as §1
For `COc1cc(/C=C2\NC(=O)[C@@H]3Cc4c(OC)c(C)c(OC)c(OC)c4[C@@H](c4ccccc4)N3C2=O)c(OC)c(C)c1OC`, the inhibition result is “inactive”.
With `COc1cc2c(cc1OC)[C@H](c1ccccc1)N(C(=O)N1CCc3cc(OC)c(OC)cc3[C@@H]1c1ccccc1)CC2` (racemic), the inhibition entry is “inactive”.
Take `COc1cc2c(cc1OC)[C@H](c1ccc(F)cc1)N(C(=O)N1CCc3cc(OC)c(OC)cc3[C@@H]1c1ccc(F)cc1)CC2` (racemic): the inhibition result was “inactive”.
On to `COc1cc2c(cc1OC)[C@H](c1ccc(Cl)cc1)N(C(=O)N1CCc3cc(OC)c(OC)cc3[C@@H]1c1ccc(Cl)cc1)CC2` (racemic), for which the inhibition entry is “inactive”.

The subject of another assay is LNCaP. Description: Cytotoxicity against human LNCAP cells assessed as inhibition of cell growth at 10 uM after 72 hrs by trypan blue assay. It counts as functional.
Details: not given
In short, it runs like this: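 LNCaP cells were grown in RPMI-1640 with 10% FBS and given a daily dose of compound for 72 h. Cells were then counted in a Burker chamber, with cell number also estimated from dsDNA content at 4 pg DNA/cell. Dead cells were scored with 0.4% trypan blue. Statistics used ANOVA with Bonferroni's test.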
Turning to `COc1cc(/C=C2\NC(=O)[C@@H]3Cc4c(OC)c(C)c(OC)c(OC)c4[C@@H](c4ccccc4)N3C2=O)c(OC)c(C)c1OC`, the “growth inhibition (GI)” value is “Active”.
Still for that read-out and setting: the entry for `COc1cc2c(cc1OC)[C@H](c1ccccc1)N(C(=O)N1CCc3cc(OC)c(OC)cc3[C@@H]1c1ccccc1)CC2` (racemic) is “Active”.

Still in this assay, the particulars now being: read-out: GI.
For `COc1cc2c(cc1OC)[C@H](c1ccc(F)cc1)N(C(=O)N1CCc3cc(OC)c(OC)cc3[C@@H]1c1ccc(F)cc1)CC2` (racemic), the inhibition of growth at 10 µM amounted to 64.3%.
As for `COc1cc2c(cc1OC)[C@H](c1ccc(Cl)cc1)N(C(=O)N1CCc3cc(OC)c(OC)cc3[C@@H]1c1ccc(Cl)cc1)CC2` (racemic), the inhibition of growth at 10 µM came to 50.4%.

For another assay, the target named is Transient receptor potential cation channel subfamily M member 8 (Rattus norvegicus, UniProt Q8R455). Description: Antagonist activity at recombinant rat TRPM8 expressed in HEK293 cells assessed as inhibition of icilin-induced intracellular calcium accumulation preincubated for 5 mins followed by icilin addition by Fluo-4-AM probe-based spectrofluorimetric assay. It counts as cell-based.
Transient receptor potential cation channel subfamily M member 8, sequence (Q8R455 whole entry): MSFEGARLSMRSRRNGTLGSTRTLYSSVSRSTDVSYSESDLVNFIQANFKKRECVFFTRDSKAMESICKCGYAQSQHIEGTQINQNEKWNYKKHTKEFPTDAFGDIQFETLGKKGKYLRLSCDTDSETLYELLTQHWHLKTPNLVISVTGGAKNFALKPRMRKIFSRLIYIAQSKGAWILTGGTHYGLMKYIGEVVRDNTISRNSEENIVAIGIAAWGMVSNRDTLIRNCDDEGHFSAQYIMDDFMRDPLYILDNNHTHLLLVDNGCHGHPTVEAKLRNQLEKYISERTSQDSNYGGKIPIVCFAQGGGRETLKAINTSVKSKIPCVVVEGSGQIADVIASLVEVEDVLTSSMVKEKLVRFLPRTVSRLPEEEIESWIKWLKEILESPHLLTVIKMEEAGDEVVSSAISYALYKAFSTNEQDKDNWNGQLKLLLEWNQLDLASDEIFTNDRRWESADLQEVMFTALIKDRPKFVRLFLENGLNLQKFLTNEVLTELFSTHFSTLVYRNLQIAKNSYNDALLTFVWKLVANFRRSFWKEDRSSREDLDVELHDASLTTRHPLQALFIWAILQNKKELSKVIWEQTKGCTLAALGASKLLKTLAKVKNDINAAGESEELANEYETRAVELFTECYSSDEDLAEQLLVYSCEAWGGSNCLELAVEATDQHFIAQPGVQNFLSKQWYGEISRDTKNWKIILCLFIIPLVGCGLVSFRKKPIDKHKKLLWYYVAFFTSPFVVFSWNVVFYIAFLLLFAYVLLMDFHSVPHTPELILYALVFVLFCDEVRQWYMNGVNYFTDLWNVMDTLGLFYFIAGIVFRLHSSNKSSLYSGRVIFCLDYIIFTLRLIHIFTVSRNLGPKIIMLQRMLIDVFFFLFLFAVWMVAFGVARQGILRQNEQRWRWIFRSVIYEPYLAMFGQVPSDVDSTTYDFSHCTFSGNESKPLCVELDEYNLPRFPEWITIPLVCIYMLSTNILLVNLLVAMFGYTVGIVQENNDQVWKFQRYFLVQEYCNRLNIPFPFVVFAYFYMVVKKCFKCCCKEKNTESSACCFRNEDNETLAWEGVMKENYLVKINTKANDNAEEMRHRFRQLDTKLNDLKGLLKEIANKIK
Details: not given
In short, it runs like this:
as §1
As for `COc1cc(/C=C2\NC(=O)[C@@H]3Cc4c(OC)c(C)c(OC)c(OC)c4[C@@H](c4ccccc4)N3C2=O)c(OC)c(C)c1OC`, the half-inhibitory concentration (IC50) came out at 0.62 µM.
Same read-out and setting: in the case of `COc1cc2c(cc1OC)[C@H](c1ccccc1)N(C(=O)N1CCc3cc(OC)c(OC)cc3[C@@H]1c1ccccc1)CC2` (racemic) it was 0.5 µM; in that of `COc1cc2c(cc1OC)[C@H](c1ccc(F)cc1)N(C(=O)N1CCc3cc(OC)c(OC)cc3[C@@H]1c1ccc(F)cc1)CC2` (racemic), 0.072 µM.
The same measure, in the same setting: in the case of `COc1cc2c(cc1OC)[C@H](c1ccc(Cl)cc1)N(C(=O)N1CCc3cc(OC)c(OC)cc3[C@@H]1c1ccc(Cl)cc1)CC2` (racemic) it was 0.43 µM.

A further assay concerns the target T1, Heat sensitive channel TRPV3 (Rattus norvegicus, UniProt Q4QYD9).
T1 sequence (Q4QYD9 whole entry): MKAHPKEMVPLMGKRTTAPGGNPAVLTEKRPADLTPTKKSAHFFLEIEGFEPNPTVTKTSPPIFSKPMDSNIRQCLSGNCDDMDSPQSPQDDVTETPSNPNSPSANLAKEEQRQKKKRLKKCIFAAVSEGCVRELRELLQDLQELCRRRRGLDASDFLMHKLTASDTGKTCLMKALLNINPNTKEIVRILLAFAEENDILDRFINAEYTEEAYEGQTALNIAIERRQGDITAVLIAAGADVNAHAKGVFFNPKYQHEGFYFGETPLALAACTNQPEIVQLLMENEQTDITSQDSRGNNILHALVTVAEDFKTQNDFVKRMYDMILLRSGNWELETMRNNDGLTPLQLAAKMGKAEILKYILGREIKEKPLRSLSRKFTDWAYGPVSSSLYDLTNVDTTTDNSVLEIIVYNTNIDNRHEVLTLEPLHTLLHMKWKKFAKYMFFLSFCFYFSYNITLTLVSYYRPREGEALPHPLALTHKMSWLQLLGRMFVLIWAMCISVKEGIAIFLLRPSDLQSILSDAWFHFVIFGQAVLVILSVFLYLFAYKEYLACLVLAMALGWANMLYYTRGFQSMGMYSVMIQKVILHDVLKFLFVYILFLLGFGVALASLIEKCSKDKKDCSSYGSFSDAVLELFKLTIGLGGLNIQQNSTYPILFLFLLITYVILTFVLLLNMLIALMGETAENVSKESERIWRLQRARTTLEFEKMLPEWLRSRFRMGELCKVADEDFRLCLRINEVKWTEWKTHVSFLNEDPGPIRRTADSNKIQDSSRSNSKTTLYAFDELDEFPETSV
Description: Antagonist activity at recombinant rat TRPV3 expressed in HEK293 cells assessed as inhibition of thymol-induced intracellular calcium accumulation preincubated for 5 mins followed by thymol addition by Fluo-4-AM probe-based spectrofluorimetric assay. Format: cell-based.
Details: not given
Put shortly: as §1
On to `COc1cc(/C=C2\NC(=O)[C@@H]3Cc4c(OC)c(C)c(OC)c(OC)c4[C@@H](c4ccccc4)N3C2=O)c(OC)c(C)c1OC`, for which the IC50 is 34.3 µM.
Same read-out and setting: in the case of `COc1cc2c(cc1OC)[C@H](c1ccccc1)N(C(=O)N1CCc3cc(OC)c(OC)cc3[C@@H]1c1ccccc1)CC2` (racemic) it was above 100 µM.
Turning to `COc1cc2c(cc1OC)[C@H](c1ccc(F)cc1)N(C(=O)N1CCc3cc(OC)c(OC)cc3[C@@H]1c1ccc(F)cc1)CC2` (racemic), the IC50 worked out at 72.9 µM.
Same read-out and setting: in the case of `COc1cc2c(cc1OC)[C@H](c1ccc(Cl)cc1)N(C(=O)N1CCc3cc(OC)c(OC)cc3[C@@H]1c1ccc(Cl)cc1)CC2` (racemic) it was above 100 µM.

The target of another assay is T2, Transient receptor potential cation channel subfamily V member 2 (Rattus norvegicus, UniProt Q9WUD2).
T2 sequence (Q9WUD2 whole entry): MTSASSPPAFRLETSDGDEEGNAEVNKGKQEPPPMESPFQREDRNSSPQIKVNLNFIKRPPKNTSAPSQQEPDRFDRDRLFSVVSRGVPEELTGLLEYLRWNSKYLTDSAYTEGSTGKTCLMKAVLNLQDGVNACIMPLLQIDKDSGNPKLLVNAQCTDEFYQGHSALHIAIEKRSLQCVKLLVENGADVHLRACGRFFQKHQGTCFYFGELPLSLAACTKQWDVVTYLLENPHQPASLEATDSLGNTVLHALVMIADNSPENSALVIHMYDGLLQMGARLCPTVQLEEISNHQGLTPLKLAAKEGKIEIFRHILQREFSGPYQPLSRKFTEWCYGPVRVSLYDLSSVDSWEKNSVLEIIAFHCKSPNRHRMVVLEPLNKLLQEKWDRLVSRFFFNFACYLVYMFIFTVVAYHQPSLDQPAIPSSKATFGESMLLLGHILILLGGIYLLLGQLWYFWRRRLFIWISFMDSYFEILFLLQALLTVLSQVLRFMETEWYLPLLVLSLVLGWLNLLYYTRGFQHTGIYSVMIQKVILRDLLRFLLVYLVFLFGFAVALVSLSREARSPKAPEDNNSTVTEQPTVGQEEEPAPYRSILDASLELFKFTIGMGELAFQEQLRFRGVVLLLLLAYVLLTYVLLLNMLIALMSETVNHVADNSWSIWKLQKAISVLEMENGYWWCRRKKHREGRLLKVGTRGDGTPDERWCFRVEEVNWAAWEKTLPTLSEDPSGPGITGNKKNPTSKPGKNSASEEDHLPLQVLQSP
Description: Antagonist activity at recombinant rat TRPV2 expressed in HEK293 cells assessed as inhibition of LPC-induced intracellular calcium accumulation preincubated for 5 mins followed by LPC addition by Fluo-4-AM probe-based spectrofluorimetric assay. Format: cell-based.
Details: not given
In short, it runs like this: as §1
As for `COc1cc(/C=C2\NC(=O)[C@@H]3Cc4c(OC)c(C)c(OC)c(OC)c4[C@@H](c4ccccc4)N3C2=O)c(OC)c(C)c1OC`, the half-maximal inhibitory concentration (IC50) worked out at 12.4 µM.
On the same count and under the same terms, the figure for `COc1cc2c(cc1OC)[C@H](c1ccccc1)N(C(=O)N1CCc3cc(OC)c(OC)cc3[C@@H]1c1ccccc1)CC2` (racemic) is 51.9 µM.
Same read-out and setting: the figure for `COc1cc2c(cc1OC)[C@H](c1ccc(F)cc1)N(C(=O)N1CCc3cc(OC)c(OC)cc3[C@@H]1c1ccc(F)cc1)CC2` (racemic) is 94.3 µM; for `COc1cc2c(cc1OC)[C@H](c1ccc(Cl)cc1)N(C(=O)N1CCc3cc(OC)c(OC)cc3[C@@H]1c1ccc(Cl)cc1)CC2` (racemic) it is 54.9 µM.
